How the values were obtained:
[1] = Brain pharmacokinetics after a single 1 mg/kg dose; assay type: in vivo, C57BL/6J mice; details: for Cmax / MRT last / Tmax / k el: C57BL/6J, mouse, 1 mg/kg; for brain drug targeting efficiency: from zero-infinity predicted AUC values
Summary of the method: (§1)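 Anaesthetized (zolazepam/xylazine i.p.) male C57BL/6J mice, n = 4 per time point, were dosed 1 mg/kg by i.v., s.c., i.p. or gavage. At 2.5–90 min, after cardiac blood sampling, they were transcardially perfused with saline. Brain and spinal cord were homogenized in equal weight-volume water, spiked with internal standard, deproteinized 1:3 with cold acetonitrile and quantified by LC–MS/MS. Per-time-point means were fitted with a two-compartment model.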

[2] = Spinal cord pharmacokinetics after a single 1 mg/kg dose; assay type: in vivo, C57BL/6J mice; details: for Cmax / MRT last / Tmax / k el: C57BL/6J, mouse, 1 mg/kg; for spinal cord drug targeting efficiency: from zero-infinity predicted AUC values
Summary of the method: as §1

[3] = brain, i.p. 1 mg/kg single dose
[4] = brain, i.v. 1 mg/kg single dose
[5] = brain, p.o. 1 mg/kg single dose
[6] = brain, s.c. 1 mg/kg single dose
[7] = spinal cord, i.p. 1 mg/kg single dose

CC(=O)N[C@@H](Cc1ccccc1)C(=O)N[C@H]1CCCNC(=O)[C@H](CCCNC(=N)N)NC(=O)[C@H](Cc2c[nH]c3ccccc23)NC(=O)[C@@H](CC2CCCCC2)NC(=O)[C@@H]2CCCN2C1=O [PMX53, Ac-Phe-[Orn-Pro-dCha-Trp-Arg]]
Cmax ([1]; brain, ip): 48.1 ng/g
MRT last ([1]; brain, ip): 40.8 min
Tmax ([1]; brain, ip): 10.4 min
k el ([1]; brain, ip): 0.0002 s⁻¹
Cmax ([1]; brain, iv): 74.1 ng/g
MRT last ([1]; brain, iv): 42 min
k el ([1]; brain, iv): 0.0001 s⁻¹
Cmax ([1]; brain, po): 77 ng/g
MRT last ([1]; brain, po): 40.8 min
Tmax ([1]; brain, po): 14.9 min
k el ([1]; brain, po): 0.000122 s⁻¹
Cmax ([1]; brain, sc): 120 ng/g
MRT last ([1]; brain, sc): 42 min
Tmax ([1]; brain, sc): 19.9 min
k el ([1]; brain, sc): 0.000189 s⁻¹
Alpha (hybrid first-order rate constant, distribution phase) [1, 3]: 9.22 h⁻¹
Beta (hybrid first-order rate constant, elimination phase) [1, 3]: 0.30 h⁻¹
CLD2_F (apparent total clearance of the drug after administration) [1, 3]: 25.61 ng/(min ng/g)
CL_F (apparent total body clearance of the drug) [1, 3]: 3.77 ng/(min ng/g)
K01 (absorption rate constant) [1, 3]: 9.06 h⁻¹
K12 (distribution rate constant) [1, 3]: 4.92 h⁻¹
K21 (redistribution rate constant) [1, 3]: 3.87 h⁻¹
V1_F (apparent volume of central compartment) [1, 3]: 0.31 μg/(ng/g)
V2_F (apparent volume of peripheral compartment) [1, 3]: 0.40 μg/(ng/g)
Alpha (hybrid first-order rate constant, distribution phase) [1, 4]: 35.52 h⁻¹
Beta (hybrid first-order rate constant, elimination phase) [1, 4]: 0.20 h⁻¹
CLD2_F (apparent total clearance of the drug after administration) [1, 4]: 107.59 ng/(min ng/g)
CL_F (apparent total body clearance of the drug) [1, 4]: 2.43 ng/(min ng/g)
K12 (distribution rate constant) [1, 4]: 15.95 h⁻¹
K21 (redistribution rate constant) [1, 4]: 19.41 h⁻¹
V1_F (apparent volume of central compartment) [1, 4]: 0.40 μg/(ng/g)
V2_F (apparent volume of peripheral compartment) [1, 4]: 0.33 μg/(ng/g)
Vss (apparent volume of distribution at a steady state) [1, 4]: 0.74 μg/(ng/g)
Alpha (hybrid first-order rate constant, distribution phase) [1, 5]: 1.68 h⁻¹
Beta (hybrid first-order rate constant, elimination phase) [1, 5]: 0.26 h⁻¹
CLD2_F (apparent total clearance of the drug after administration) [1, 5]: 2.68 ng/(min ng/g)
CL_F (apparent total body clearance of the drug) [1, 5]: 2.28 ng/(min ng/g)
K01 (absorption rate constant) [1, 5]: 11.20 h⁻¹
K12 (distribution rate constant) [1, 5]: 0.51 h⁻¹
K21 (redistribution rate constant) [1, 5]: 0.99 h⁻¹
V1_F (apparent volume of central compartment) [1, 5]: 0.31 μg/(ng/g)
V2_F (apparent volume of peripheral compartment) [1, 5]: 0.16 μg/(ng/g)
Alpha (hybrid first-order rate constant, distribution phase) [1, 6]: 3.48 h⁻¹
Beta (hybrid first-order rate constant, elimination phase) [1, 6]: 0.41 h⁻¹
CLD2_F (apparent total clearance of the drug after administration) [1, 6]: 2.91 ng/(min ng/g)
CL_F (apparent total body clearance of the drug) [1, 6]: 1.75 ng/(min ng/g)
K01 (absorption rate constant) [1, 6]: 5.81 h⁻¹
K12 (distribution rate constant) [1, 6]: 1.13 h⁻¹
K21 (redistribution rate constant) [1, 6]: 2.07 h⁻¹
V1_F (apparent volume of central compartment) [1, 6]: 0.15 μg/(ng/g)
V2_F (apparent volume of peripheral compartment) [1, 6]: 0.08 μg/(ng/g)
brain drug targeting efficiency ([1]; i.p. 1 mg/kg): 0.71
brain drug targeting efficiency ([1]; p.o. 1 mg/kg): 8.21
brain drug targeting efficiency ([1]; s.c. 1 mg/kg): 1.37
Cmax ([2]; spinal cord, ip): 71.3 ng/g
MRT last ([2]; spinal cord, ip): 37.2 min
Tmax ([2]; spinal cord, ip): 11.9 min
k el ([2]; spinal cord, ip): 0.000242 s⁻¹
Cmax ([2]; spinal cord, iv): 130 ng/g
MRT last ([2]; spinal cord, iv): 41.4 min
k el ([2]; spinal cord, iv): 0.000111 s⁻¹
Cmax ([2]; spinal cord, po): 75.9 ng/g
MRT last ([2]; spinal cord, po): 40.8 min
Tmax ([2]; spinal cord, po): 14.9 min
k el ([2]; spinal cord, po): 0.000122 s⁻¹
Cmax ([2]; spinal cord, sc): 96.6 ng/g
MRT last ([2]; spinal cord, sc): 38.4 min
Tmax ([2]; spinal cord, sc): 23.1 min
k el ([2]; spinal cord, sc): 0.000519 s⁻¹
spinal cord drug targeting efficiency ([2]; i.p. 1 mg/kg): 0.63
spinal cord drug targeting efficiency ([2]; p.o. 1 mg/kg): 4.42
spinal cord drug targeting efficiency ([2]; s.c. 1 mg/kg): 0.77
Alpha (hybrid first-order rate constant, distribution phase) [2, 7]: 0.87 h⁻¹
Beta (hybrid first-order rate constant, elimination phase) [2, 7]: 0.19 h⁻¹
CLD2_F (apparent total clearance of the drug after administration) [2, 7]: 0.01 ng/(min ng/g)
CL_F (apparent total body clearance of the drug) [2, 7]: 5.15 ng/(min ng/g)
K01 (absorption rate constant) [2, 7]: 15.39 h⁻¹
